aSyn 5UTR inh: 5' untranslated region of α-synuclein, MLPCN primary screen; inhibition, % (tested at 7.5 µM); alpha-synuclein 5'UTR reporter, inhibitor activity; 0.82% of 300,000 active; in the data active = inhibition above about 60%; inconclusive = no clear call, values can overlap the other calls;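 note: H4 neuroglioblastoma cells stably carrying SNCA 5'UTR luciferase fusion; 0% = DMSO wells and 100% = positive control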
Mdm2 MdmX PPI: inhibitors of human Mdm2/MdmX interaction; O15151+Q00987; SaOS-2 split-luciferase Mdm2/MdmX complementation, luminescence; inhibition, % at 8 µM; 3% of 330,000 active; AID 485346;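 active = inhibition of at least 50% at 8 µM in the primary screen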
Target sequence (O15151 whole entry, looked up): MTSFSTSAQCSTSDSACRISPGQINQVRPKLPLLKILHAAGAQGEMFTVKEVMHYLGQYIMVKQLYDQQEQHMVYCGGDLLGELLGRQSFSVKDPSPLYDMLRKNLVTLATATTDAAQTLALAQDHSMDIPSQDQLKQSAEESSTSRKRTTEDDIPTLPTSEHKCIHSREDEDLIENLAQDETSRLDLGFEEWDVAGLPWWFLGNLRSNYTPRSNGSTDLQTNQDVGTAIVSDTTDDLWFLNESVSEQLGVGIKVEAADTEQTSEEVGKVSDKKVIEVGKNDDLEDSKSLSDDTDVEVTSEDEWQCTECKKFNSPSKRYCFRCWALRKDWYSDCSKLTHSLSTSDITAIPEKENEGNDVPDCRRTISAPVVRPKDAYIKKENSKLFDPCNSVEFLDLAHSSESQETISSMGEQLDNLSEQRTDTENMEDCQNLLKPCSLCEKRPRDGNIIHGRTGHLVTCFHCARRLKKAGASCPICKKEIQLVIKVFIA
Target sequence (Q00987 whole entry, looked up): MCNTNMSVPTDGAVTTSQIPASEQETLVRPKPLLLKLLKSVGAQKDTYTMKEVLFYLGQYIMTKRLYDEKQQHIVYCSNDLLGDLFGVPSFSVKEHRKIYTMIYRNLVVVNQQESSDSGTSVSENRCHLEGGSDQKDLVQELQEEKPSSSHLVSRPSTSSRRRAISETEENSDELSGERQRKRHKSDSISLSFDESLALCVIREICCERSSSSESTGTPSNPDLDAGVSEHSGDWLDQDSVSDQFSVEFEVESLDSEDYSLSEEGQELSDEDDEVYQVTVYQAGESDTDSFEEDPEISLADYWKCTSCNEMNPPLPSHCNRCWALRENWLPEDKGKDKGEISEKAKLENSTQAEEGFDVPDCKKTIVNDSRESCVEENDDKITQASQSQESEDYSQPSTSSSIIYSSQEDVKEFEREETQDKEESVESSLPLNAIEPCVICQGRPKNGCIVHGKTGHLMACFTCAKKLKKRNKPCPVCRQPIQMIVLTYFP
T cruzi repl: blocks replication of Trypanosoma cruzi; T. cruzi beta-gal in NIH3T3, luminescence, 90 h; inhibition, % (no concentration beside the values); 1.4% of 300,000 active; AID 1885;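 active = mean inhibition across valid replicates above about 55%, limit read from the data; inconclusive = mean below that limit but half or more replicates reach it; inactive = mean below it, under half of replicates reach it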;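 note: signal also drops with host cell toxicity which is not excluded here; 0% = plate median of DMSO wells and 100% = zero luminescence signal; higher percent means less beta-gal luminescence so fewer parasites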
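System: mouse NIH/3T3 fibroblasts infected with β-gal-expressing T. cruzi Tulahuen C4 / Input: NIH/3T3 cells, 5,000 per well / Buffer or medium: Low-serum DMEM with 2% FBS / Probe or stimulus: 5000 reporter trypomastigotes per well / Schedule: ≥90 h infection period, 3 h prior cell attachment / Measured by: GalScreen luminescence, 60 min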
CSC inhib: blocks cancer stem cells; inhibition, % at 7.5 µM; 1.1% of 300,000 active; cancer stem cell-like cells viability, luminescence; AID 2717; in the data active = inhibition above about 75%; inconclusive = no clear call, values can overlap the other calls; tested in HMLE shEcad cells
SKKanGAS inh: SKKanGAS growth inhibition; 1.3% of 300,000 active; inhibition, % at 7.5 µM; AID 1662; S. pyogenes SKKanGAS, kanamycin growth, BacTiter-Glo, 6 h;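 active = mean replicate score, as percent of positive control median, at least 50; inconclusive = mean below 50 but one replicate at or above 50; inactive = mean and every replicate below 50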;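 note: strain carries kanamycin resistance gene driven by streptokinase promoter and grows in 40 µg/ml kanamycin; loss of luminescence reflects streptokinase promoter inhibition or plain growth inhibition; 0% = median of DMSO wells and 100% = positive control at its reference dose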
* marks the source's active call; other numbers are inactive results; ? = inconclusive; / = not tested or not shown. Compounds with a hit are over-represented: about 5.4% of the library has one in this group of screens.

SMILES	aSyn 5UTR inh	Mdm2 MdmX PPI	T cruzi repl	CSC inhib	SKKanGAS inh
CCOC(=O)C1CCCN(C(=O)c2cc3ccccc3oc2=O)C1 (configuration not stated)	-7	-2	-22	6	-7
Clc1ccc(OCCCCCN2CCCC2)c(Br)c1	-11	6	68*	23	-1
Cc1cccc(NC(=O)C2SC(=Nc3c(C)cccc3C)C(C(=O)N3CCOCC3)=C2N)c1 (configuration not stated)	-23	13	22	0	94*
CCCCc1cc(=O)oc2cc(OC(C)C(=O)NCC3CCC(C(=O)O)CC3)c(Cl)cc12 (configuration not stated)	27	2	-3	-8	17
COc1ccc2c(c1)C(C)=CC(C)(C)N2S(=O)(=O)c1ccc(Br)cc1	-86	/	67*	-9	27
CCOC(=O)/C(=N/Nc1ccccc1)N1CCCc2ccccc21	10	10	10	5	0
Fc1ccc(CNc2nc(-c3ccccc3)nc3ccccc23)cc1	-8	7	57*	/	3
CC(C)c1ccc(/C=N/Nc2ccc(C(=O)O)cc2)cc1	85*	-48	27	-17	-11
CC(NC(=O)C(=O)NCCC1=CCCCC1)c1ccccc1 (configuration not stated)	-3	4	3	-7	-4
COc1ccc(C(=O)/C(C#N)=N/Nc2cccc([N+](=O)[O-])c2)cc1	-3	/	22	/	51*
CC1(C)CC(c2nc(-c3ccc(Br)cc3)cs2)CCS1 (configuration not stated)	-9	8	13	12	-8
O=C(O)c1ccccc1N/N=C/c1cc(Br)cc(Br)c1O	-111	-24	-5	40	58*
Cc1ccc(NC2=C(Cl)C(=O)OC2OC(C)C)c(C)c1 (configuration not stated)	69*	5	-20	-6	-11
CCN(CC)CCCN(C(=O)c1ccco1)c1nc(-c2ccc(Cl)cc2)cs1	-33	46	59*	7	-3
COc1ccc2cc3cc(C(=O)NCCN4CCN(Cc5ccccc5)CC4)oc3nc2c1	-33	2	64*	-2	3
Cc1cc(=O)oc2cc(OCC(=O)N3CCN(C(=O)C4COc5ccccc5O4)CC3)ccc12 (configuration not stated)	7	7	1	14	78*
Cc1ccc(/C=C2\CC(C)CC3=C2NC(=S)NC3c2ccc(C)cc2)cc1 (configuration not stated)	7	-15	14	14	6
CC1CCC(C(C)C)C(OC(=O)C[n+]2cc(-c3ccc(Cl)cc3)n3c2CCC3)C1 (configuration not stated)	-2	24	60*	13	6
CCOC(=O)C1CCCN(C(=O)c2ccc3c(c2)N(C)C(=O)/C(=C/c2ccccc2Cl)S3)C1 (configuration not stated)	0	34	9	-13	105*
O=C(c1cnn2c(C(F)(F)F)cc(-c3ccccc3)nc12)N1CCOCC1	4	-1	9	-4	7
COc1ccc(OC)c(N/C(C)=C/C(=O)c2ccccc2)c1	-113	-129	56*	29	2
Cc1cc(C)cc(C(=O)OCC(=O)NCc2cccs2)c1	-2	23	7	-3	1
CC(C)On1c(SCC(=O)N(C)C)nc2ccccc2c1=O	-4	-2	-6	-2	-3
O=C(NC(CO)C(O)c1ccc([N+](=O)[O-])cc1)C(Cl)Cl (configuration not stated)	-17	8	-9	-21	104*
O=C1C2C(c3ccccc3)(C(=O)N1c1ccc(Cl)cc1)C2(c1ccccc1)c1ccccc1 (configuration not stated)	35	31	46	75*	-9
SMILES	aSyn 5UTR inh	Mdm2 MdmX PPI	T cruzi repl	CSC inhib	SKKanGAS inh
CC(/C=C1\SC(=S)N(NC(=O)c2ccc(C)cc2)C1=O)=C\c1ccccc1	-34	6	-3	13	5
C[C@@H]1COC(=O)[C@@H](Cc2ccc(F)cc2)C/C=C\C[C@@H](CC(=O)N(CCO)Cc2ccccc2)C(=O)N1	/	19	/	/	/
O=C(NCCc1ccccc1F)C1CCCN1S(=O)(=O)c1ccc2ccccc2c1 (configuration not stated)	-15	-5	75*	-2	-6
COc1ccc(OC)c(NC(=O)Cc2coc3ccc4ccccc4c23)c1	-2	-16	-11	-1	26
C/C(=N\NC(=O)c1c(C)nc2ccccn12)c1ccccc1F	-20	7	7	-10	-2
CC1(C)c2ccccc2-n2c1cc1oc(=O)cc(O)c1c2=O	20	-7	-1	22	96*
COc1ccc(NC(=O)CN(C)C(=O)CCCc2nc3ccccc3c(=O)[nH]2)cc1	7	12	-2	-3	-1
O=C(COC(=O)c1ccc2c(c1[N+](=O)[O-])C(=O)c1ccccc1C2=O)NC1CC1	-39	34	66*	1	/
Cc1ccc(C)c(NS(=O)(=O)c2cc(C(=O)N3CCc4ccccc4C3)ccc2Cl)c1	25	28	56*	18	35
COc1ccc(S(=O)(=O)NCc2cccnc2)cc1NC(=O)c1ccc(Cl)cc1	0	30	-4	-1	-3
CCC(=O)N(C1=C(NC)C(=O)c2ccccc2C1=O)C(C)C	-1	-30	-14	-3	-14
Cc1cccc(C)c1NC(=O)CNC(=O)c1cn(-c2ccccc2)nc1-c1ccccc1	17	9	-2	10	18
CC(C)(C)c1ccc(-c2cc(C(=O)NNC(=O)Nc3ccccc3)c3ccccc3n2)cc1	-124	-51	0	5	56*
C/C(=N\Nc1nc(N2CCCCC2)nc(N2CCOCC2)n1)c1cccs1	-23	15	7	-8	1
Cc1noc(C)c1COc1ccc(C(=O)N2CCN(c3ccccc3O)CC2)cc1	/	30	/	-4	/
COc1ccc(C(=O)N/N=C/c2sc3ccccc3c2O)cc1	84*	/	12	?	33
O=C(c1cc2sccc2n1Cc1ccccc1)N1CCN(c2nc3ccccc3s2)CC1	34	14	44	7	25
O=C(NCc1cccnc1)c1ccc(-c2cccc(Cl)c2Cl)o1	-35	31	58*	0	12
COc1ccc(NC(=O)COc2ccc(/C=N/NC(=O)c3cccnc3)cc2OC)cc1	-105	10	-7	-9	-5
C[C@H]1[C@H](C)CC[C@]2(C)CC[C@]3(C)C(=CC[C@@H]4[C@@]5(C)CC[C@@H](O)[C@](C)(C(=O)O)[C@@H]5CC[C@]43C)[C@H]12	14	/	1	77*	102*
C/C(=N\NC(=O)C1COc2ccccc2O1)c1ccccn1 (configuration not stated)	98*	41	-19	5	25
CCN(CC)C(=O)CSc1nc(O)cc(=O)n1-c1ccccc1OC	27	-1	-8	-3	9
COc1cccc(-c2nnc(NC(C)=O)o2)c1	-34	0	-8	-4	4
Cc1cnc(C(=O)Nc2nnc(SCc3c(Cl)cccc3Cl)s2)cn1	11	28	18	3	102*
CCOCCCn1c(=S)[nH]c2cc3c(cc2c1=O)OCO3	-5	-8	-4	-11	6
